Measured values: ChEMBL document CHEMBL1152253, “Inhibition of the CRM1-mediated nucleocytoplasmic transport by N-azolylacrylates: structure-activity relationship and mechanism of action” (Bioorg Med Chem, 2008)
≈ marks a conversion by molar mass, not a printed value. Calls of active or inactive are those of the source. The calls are words filed in the database; no cut-off is given here.

How the values were obtained:
[1] = tested on: HeLa; test: Inhibition of Rev-BFP/CRM1Cys528Ser-EYFP mutant interaction in human HeLa cells assessed as Rev-BFP/CRM1Cys528Ser-EYFP nuclear colocalization at 10 ug/mL after 2 hrs by fluorescence microscopy; type: cell-based
Method in brief: (§1)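 HeLa cells were co-transfected with Rev-BFP and the EYFP-CRM1 Cys528 mutant. One day after transfection they were washed with PBS and treated with compound in complete DMEM. Co-localization was followed by live-cell confocal microscopy at 30, 120 and 180 min and 24 h.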

[2] = tested on: Human immunodeficiency virus 1; test: Antiviral activity against HIV1 3B infected in human OM10.1 cells assessed as inhibition of TNF-alpha-induced viral p24 production at 5 ug/mL after 48 hrs by ELISA; type: functional; set-up: scale not given: the % may be the effect or the level left
Method in brief: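 OM10.1 cells chronically infected with HIV-1(IIIB), grown in RPMI 1640 with 10% FCS, were washed twice to remove cell-free virus and seeded at 120,000 cells/well with compound. Cultures were stimulated with 1 ng/ml TNF-α and incubated 48 h at 37 °C. Supernatant p24 was measured by ELISA.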

[3] = molecular target: Exportin-1 (Homo sapiens) (UniProt O14980); test: Inhibition of CRM1-mediated nucleocytoplasmic transport of HIV1 RevM5 mutant in human HeLa cells assessed as HIV1 RevM5-GFP nuclear localization at 10 ug/ml after 2 hrs by fluorescence microscopy; type: cell-based
Method in brief: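 HeLa cells, grown in DMEM with 10% heat-inactivated FCS, 2 mM L-glutamine, 0.1% bicarbonate and gentamicin, were plated on glass-bottom dishes and transfected to express RevM5-GFP. RevM5-GFP is a Rev mutant that stays cytoplasmic but can still enter the nucleus. Compound was added, and after 2 h cellular RevM5-GFP distribution, nuclear versus cytoplasmic, was read by fluorescence microscopy with DIC images.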

[4] = tested on: HeLa; test: Inhibition of Rev-BFP/CRM1-EYFP interaction in human HeLa cells assessed as Rev-BFP/CRM1-EYFP nuclear colocalization at 10 ug/mL after 120 mins by fluorescence microscopy; type: cell-based
Method in brief: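 HeLa cells on glass-bottom dishes, about 50% confluent, were co-transfected with Rev-BFP and CRM1-EYFP. One day later cells were washed with PBS and treated with compound in complete DMEM. Nucleolar co-localization of CRM1-EYFP with Rev was examined by live confocal microscopy at 30, 120 and 180 min and 24 h.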

[5] = Cytotoxicity against HIV1 3B infected human OM10.1 cells at 20 ug/mL after 48 hrs by MTT assay; type: cell-based
Method in brief: (§2)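 Cytotoxicity was read by MTT viability staining on the same TNF-α-stimulated (1 ng/ml), twice-washed HIV-1(IIIB) chronically infected OM10.1 cultures (120,000 cells/well). Compound was present throughout the 48 h incubation at 37 °C.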

[6] = molecular target: Exportin-1 (Homo sapiens) (UniProt O14980); test: Inhibition of CRM1-mediated nucleocytoplasmic transport of RevM5 mutant in HEK293 cells assessed as RevM5-GFP nuclear localization at 10 ug/ml after 2 hrs by fluorescence microscopy; type: cell-based
Method in brief: (§3)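 HEK 293T cells in 96-well trays were transfected with pRevM5-GFP by calcium phosphate, and compound was added one day later. RevM5-GFP distribution was scored by fluorescence microscopy 2 h after addition. Mainly nuclear localization was scored positive; cytoplasmic localization was scored negative.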

[7] = tested on: Human immunodeficiency virus 1; test: Antiviral activity against HIV1 NL4-3 infected in HEK293T cells assessed as inhibition of virion-associated p24 antigen production after 24 hrs by ELISA; type: functional, organism-based
Method in brief: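 HEK 293T cells in DMEM with 10% heat-inactivated FCS were transfected with the HIV-1 molecular clone NL4-3 by calcium phosphate. Compounds were added at a range of concentrations. Virus-associated p24 antigen in the supernatant was measured by ELISA 24 h after compound addition.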

[8] = molecular target: Exportin-1 (Homo sapiens) (UniProt O14980); test: Inhibition of CRM1-mediated nucleocytoplasmic transport of RevM5 mutant in HEK293 cells assessed as RevM5-GFP nuclear localization at 2 ug/ml after 2 hrs by fluorescence microscopy; type: cell-based; method in brief: as §3
[9] = molecular target: Exportin-1 (Homo sapiens) (UniProt O14980); test: Inhibition of CRM1-mediated nucleocytoplasmic transport of RevM5 mutant in HEK293 cells assessed as RevM5-GFP nuclear localization at 0.08 ug/ml after 2 hrs by fluorescence microscopy; type: cell-based; method in brief: as §3
[10] = Cytotoxicity against HIV1 3B infected human OM10.1 cells at 10 ug/mL after 48 hrs by MTT assay; type: cell-based; method in brief: as §2
[11] = molecular target: Exportin-1 (Homo sapiens) (UniProt O14980); test: Inhibition of CRM1-mediated nucleocytoplasmic transport of RevM5 mutant in HEK293 cells assessed as RevM5-GFP nuclear localization at 0.4 ug/ml after 2 hrs by fluorescence microscopy; type: cell-based; method in brief: as §3
[12] = tested on: HeLa; test: Inhibition of Rev-BFP/CRM1Cys528Ser-EYFP mutant interaction in human HeLa cells assessed as Rev-BFP/CRM1Cys528Ser-EYFP nuclear colocalization after 2 hrs by fluorescence microscopy; type: cell-based; method in brief: as §1

Sequence of Exportin-1 (Homo sapiens) (O14980 whole entry): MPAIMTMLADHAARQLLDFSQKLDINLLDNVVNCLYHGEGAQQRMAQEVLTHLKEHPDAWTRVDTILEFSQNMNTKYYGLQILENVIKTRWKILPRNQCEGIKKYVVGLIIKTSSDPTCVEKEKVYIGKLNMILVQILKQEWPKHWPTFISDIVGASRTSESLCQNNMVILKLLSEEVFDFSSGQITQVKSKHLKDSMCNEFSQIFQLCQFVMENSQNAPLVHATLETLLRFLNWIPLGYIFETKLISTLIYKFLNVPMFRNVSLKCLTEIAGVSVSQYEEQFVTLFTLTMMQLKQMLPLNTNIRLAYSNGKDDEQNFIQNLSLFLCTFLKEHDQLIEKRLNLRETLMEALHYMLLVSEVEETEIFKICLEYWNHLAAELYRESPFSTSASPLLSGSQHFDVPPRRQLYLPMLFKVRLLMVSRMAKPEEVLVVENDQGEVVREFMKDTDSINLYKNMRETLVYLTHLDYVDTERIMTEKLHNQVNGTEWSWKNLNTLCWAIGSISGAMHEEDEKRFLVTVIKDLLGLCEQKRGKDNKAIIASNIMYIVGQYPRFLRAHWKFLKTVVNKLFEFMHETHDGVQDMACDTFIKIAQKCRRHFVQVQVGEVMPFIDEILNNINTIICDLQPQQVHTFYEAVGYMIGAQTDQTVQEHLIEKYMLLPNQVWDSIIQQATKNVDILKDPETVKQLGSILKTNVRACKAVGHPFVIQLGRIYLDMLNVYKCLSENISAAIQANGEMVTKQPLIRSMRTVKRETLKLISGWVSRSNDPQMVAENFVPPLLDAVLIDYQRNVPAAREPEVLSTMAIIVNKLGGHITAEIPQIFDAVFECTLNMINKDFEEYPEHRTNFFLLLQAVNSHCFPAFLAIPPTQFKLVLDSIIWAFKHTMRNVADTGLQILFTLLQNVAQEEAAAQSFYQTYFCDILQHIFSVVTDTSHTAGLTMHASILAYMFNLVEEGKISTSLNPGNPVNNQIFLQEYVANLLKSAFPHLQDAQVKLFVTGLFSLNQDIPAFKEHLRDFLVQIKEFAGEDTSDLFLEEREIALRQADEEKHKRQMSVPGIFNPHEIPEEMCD

| Structure (SMILES) | Activity [1] | Activity [2] | Activity [3] | Activity [4] | Activity [5] | Activity [6] | EC50 ([7]; Human immunodeficiency virus 1, NL4-3, HEK-293T) | Activity [8] | Activity [9] | Activity [10] | Activity [11] | Activity ([7]; HEK-293T) | Activity [12] |
| --- | --- | --- | --- | --- | --- | --- | --- | --- | --- | --- | --- | --- | --- |
| CCOC(=O)/C=C\n1nnc(-c2cccc(Cl)c2)n1 | inactive | 94% | Active | Active | Toxic | Active | 0.2 µg/mL (≈ 0.718 µM) | Active | inactive | Toxic | – | – | – |
| Clc1cccc(-c2nnn[nH]2)c1 | – | – | inactive | – | – | inactive | – | inactive | inactive | – | inactive | inactive | inactive |
